# According to ChEMBL document CHEMBL3826935, “Synthesis and Pharmacology of (Pyridin-2-yl)methanol Derivatives as Novel and Selective Transient Receptor Potential Vanilloid 3 Antagonists” (J Med Chem, 2016):
# Key:
# [1] = molecular target: T1, Transient receptor potential cation channel subfamily V member 3 (Homo sapiens) (UniProt Q8NET8); test: Antagonist activity at human TRPV3 expressed in recombinant HEK293 cells assessed as inhibition of 2-APB induced calcium flux by FLIPR analysis; format: cell-based
# T1 sequence (whole entry): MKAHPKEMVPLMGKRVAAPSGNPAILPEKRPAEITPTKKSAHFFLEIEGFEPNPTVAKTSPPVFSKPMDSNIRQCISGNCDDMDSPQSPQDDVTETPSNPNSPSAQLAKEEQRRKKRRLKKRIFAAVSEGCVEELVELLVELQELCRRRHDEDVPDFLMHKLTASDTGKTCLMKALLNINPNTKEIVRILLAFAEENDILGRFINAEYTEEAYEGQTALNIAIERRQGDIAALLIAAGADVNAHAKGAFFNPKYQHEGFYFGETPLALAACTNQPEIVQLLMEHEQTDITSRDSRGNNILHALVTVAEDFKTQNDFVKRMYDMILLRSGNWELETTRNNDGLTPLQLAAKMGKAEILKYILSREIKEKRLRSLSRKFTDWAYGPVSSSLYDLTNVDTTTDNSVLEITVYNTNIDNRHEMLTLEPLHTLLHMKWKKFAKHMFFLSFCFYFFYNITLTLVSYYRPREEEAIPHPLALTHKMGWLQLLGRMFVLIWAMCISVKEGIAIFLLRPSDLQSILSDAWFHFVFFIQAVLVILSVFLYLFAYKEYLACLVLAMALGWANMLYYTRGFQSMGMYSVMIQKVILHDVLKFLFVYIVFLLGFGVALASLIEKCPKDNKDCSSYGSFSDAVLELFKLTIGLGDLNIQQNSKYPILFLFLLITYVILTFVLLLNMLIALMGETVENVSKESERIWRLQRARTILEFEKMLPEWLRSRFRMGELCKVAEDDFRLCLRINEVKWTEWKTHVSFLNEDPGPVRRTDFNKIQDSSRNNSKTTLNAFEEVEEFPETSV
# Outline: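 HEK293 cells stably expressing human TRPV3 (I25V variant), plated the day before in DMEM + 10% FBS at 37 °C, 5% CO2. Calcium 4 dye loaded in Ca/Mg-free HEPES D-PBS pH 7.4 for 1–2 h at room temperature. Compound dilutions added with 3 min baseline, then 2-APB at 60 µM final; Ca2+ flux read 3 min on FLIPR. Kb from at least duplicates, averaged across independent runs.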
# [2] = molecular target: T2, Nuclear receptor subfamily 1 group I member 2 (Homo sapiens, UniProt O75469); test: Activation of human PXR; format: ADME; conditions: human
# T2 sequence (O75469 whole entry): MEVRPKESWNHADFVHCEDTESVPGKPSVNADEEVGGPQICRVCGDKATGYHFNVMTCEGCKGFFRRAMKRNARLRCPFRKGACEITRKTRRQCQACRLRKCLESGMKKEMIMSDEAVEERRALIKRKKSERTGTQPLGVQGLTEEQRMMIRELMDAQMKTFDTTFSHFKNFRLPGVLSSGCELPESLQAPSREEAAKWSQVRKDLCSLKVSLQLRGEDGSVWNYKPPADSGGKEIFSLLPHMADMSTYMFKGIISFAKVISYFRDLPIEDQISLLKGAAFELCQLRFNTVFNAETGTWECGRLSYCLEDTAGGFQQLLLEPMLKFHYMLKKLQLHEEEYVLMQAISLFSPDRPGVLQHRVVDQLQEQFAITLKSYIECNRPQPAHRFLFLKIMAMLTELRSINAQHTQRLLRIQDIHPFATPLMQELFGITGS
# Liver microsome [3] = test: Unbound intrinsic clearance in rat liver microsomes after 5 hrs by LC-MS/MS analysis; format: ADME
# Outline: (§1)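 Microsomal stability run in an automated high-throughput plate format. Intrinsic clearance corrected for nonspecific microsomal binding using measured unbound fraction (fu,mic), reported as unbound Clint in L/h/kg.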
# Rattus norvegicus [4] = species: Rattus norvegicus; test: Cardiotoxicity in rat assessed as increase in cardiac contractility at plasma concentration of 4.7 ug/ml; format: toxicity, organism-based
# Liver microsome [5] = test: Unbound intrinsic clearance in human liver microsomes after 5 hrs by LC-MS/MS analysis; format: ADME; outline: as §1
# Rattus norvegicus [6] = species: Rattus norvegicus; test: Cardiotoxicity in rat assessed as increase in mean arterial pressure; format: toxicity, organism-based, Artery; conditions: in vivo
Structure (SMILES),Kb [1],Activity [2],CL free (Liver microsome [3]),CL free (Liver microsome [5]),Activity (Rattus norvegicus [4]),Activity (Rattus norvegicus [6])
C[C@]1(O)C[C@](c2ccnc(C(F)(F)F)c2)([C@H](O)c2ccccn2)C1,500 nM,Not Active,83 mL/min/kg,67 mL/min/kg,Non-toxic,Non-toxic
O[C@H](c1ccccn1)[C@]1(c2cc(C(F)(F)F)ccn2)C[C@@H](O)C1,320 nM,Not Active,50 mL/min/kg,33 mL/min/kg,Non-toxic,Non-toxic
O[C@H](c1ccccn1)[C@]1(c2ccc(C(F)(F)F)cc2)C[C@H](O)C1,2240 nM,Not Active,50 mL/min/kg,50 mL/min/kg,Non-toxic,Non-toxic
C[C@]1(O)C[C@@](c2ccnc(C(F)(F)F)c2)([C@H](O)c2ccccn2)C1,4270 nM,Not Active,50 mL/min/kg,67 mL/min/kg,Non-toxic,Non-toxic
"C[C@@]1(c2ccc(OC(F)(F)F)cc2)C[C@@](O)(c2ccccn2)CO1 (single isomer, unassigned)",1120 nM,,333 mL/min/kg,67 mL/min/kg,,
C[C@]1(O)C[C@](c2cccc(OC(F)(F)F)c2)([C@H](O)c2ccccn2)C1,1310 nM,Not Active,50 mL/min/kg,120 mL/min/kg,Non-toxic,Non-toxic
C[C@@]1(c2ccc(OC(F)(F)F)cc2)C[C@](O)(c2ccccn2)CO1,1710 nM,,383 mL/min/kg,217 mL/min/kg,,
O[C@H](c1ccccn1)[C@]1(c2cccc(OC(F)(F)F)c2)C[C@@H](O)C1,80 nM,Not Active,217 mL/min/kg,120 mL/min/kg,Non-toxic,Non-toxic
C[C@]1(O)C[C@@](c2cccc(OC(F)(F)F)c2)([C@H](O)c2ccccn2)C1,280 nM,Not Active,200 mL/min/kg,167 mL/min/kg,Non-toxic,Non-toxic
C[C@]1(O)C[C@@](c2ccc(C(F)(F)F)cc2)([C@H](O)c2ccccn2)C1,840 nM,Not Active,150 mL/min/kg,50 mL/min/kg,Non-toxic,Non-toxic
OC(c1ccccn1)C1(c2ccc(C(F)(F)F)cc2)CNC1 (stereo unspecified),6680 nM,,50 mL/min/kg,33 mL/min/kg,,
C[C@]1(c2ccc(OC(F)(F)F)cc2)C[C@@](O)(c2ccccn2)CO1,2460 nM,,150 mL/min/kg,120 mL/min/kg,,
O[C@@]1(c2ccccn2)CC[C@@H](c2ccc(C(F)(F)F)cc2)C1,240 nM,,2520 mL/min/kg,150 mL/min/kg,,
O[C@]1(c2ccccn2)CC[C@@H](c2ccc(C(F)(F)F)cc2)C1,130 nM,,7670 mL/min/kg,383 mL/min/kg,,
O[C@H](c1ccccn1)[C@]1(c2cc(C(F)(F)F)ccn2)C[C@H](O)C1,270 nM,Not Active,50 mL/min/kg,33 mL/min/kg,Non-toxic,Non-toxic
O[C@H](c1ccccn1)[C@]1(c2cccc(OC(F)(F)F)c2)C[C@H](O)C1,40 nM,Not Active,120 mL/min/kg,150 mL/min/kg,Non-toxic,Non-toxic
C[C@]1(O)C[C@@](c2cc(C(F)(F)F)ccn2)([C@H](O)c2ccccn2)C1,730 nM,Not Active,120 mL/min/kg,33 mL/min/kg,Non-toxic,Non-toxic
CN1CC(c2ccc(C(F)(F)F)cc2)(C(O)c2ccccn2)C1 (stereo unspecified),6630 nM,,120 mL/min/kg,50 mL/min/kg,,
O[C@]1(c2ccccn2)CC[C@H](c2ccc(C(F)(F)F)cc2)C1,540 nM,,1430 mL/min/kg,333 mL/min/kg,,
O[C@@]1(c2ccccn2)CC[C@H](c2ccc(C(F)(F)F)cc2)C1,610 nM,,350 mL/min/kg,400 mL/min/kg,,

# Continued, in another order:
Kb [1],Activity [2],CL free (Liver microsome [3]),CL free (Liver microsome [5]),Structure (SMILES),Activity (Rattus norvegicus [4]),Activity (Rattus norvegicus [6])
470 nM,,,,O[C@H](c1ccccn1)[C@]1(c2ccc(Cl)c(Cl)c2)CCCO1,,
80 nM,,850 mL/min/kg,250 mL/min/kg,O[C@H](c1ccccn1)C1(c2ccc(Cl)c(Cl)c2)CC(F)(F)C1,,
610 nM,,3000 mL/min/kg,833 mL/min/kg,OC(c1ncccc1F)C1(c2ccc(Cl)c(Cl)c2)CCC1 (racemic),,
43 nM,,2980 mL/min/kg,383 mL/min/kg,O[C@H](c1ccccn1)[C@@]1(c2ccc(Cl)c(Cl)c2)CCCO1,,
1540 nM,,483 mL/min/kg,100 mL/min/kg,OC(c1ncccn1)C1(c2ccc(OC(F)(F)F)cc2)CCC1 (racemic),,
90 nM,Not Active,183 mL/min/kg,130 mL/min/kg,O[C@H](c1ccccn1)[C@]1(c2cccc(C(F)(F)F)c2)C[C@H](O)C1,Non-toxic,Non-toxic
300 nM,Not Active,317 mL/min/kg,150 mL/min/kg,C[C@]1(O)C[C@@](c2cccc(C(F)(F)F)c2)([C@H](O)c2ccccn2)C1,Non-toxic,Non-toxic
370 nM,,833 mL/min/kg,267 mL/min/kg,O[C@H](c1ncccn1)C1(c2ccc(Cl)c(Cl)c2)CCC1,,
150 nM,,50 mL/min/kg,67 mL/min/kg,O[C@H](c1ccccn1)[C@]1(c2ccc(Cl)c(Cl)c2)CCO1,,
3400 nM,,6330 mL/min/kg,1670 mL/min/kg,CC(O)(c1ccccn1)C1(c2ccc(Cl)c(Cl)c2)CCC1 (racemic),,
7370 nM,,417 mL/min/kg,130 mL/min/kg,OC(c1ccccn1)C1(c2ccc(Cl)c(Cl)c2)COC1 (stereo unspecified),,
380 nM,,1000 mL/min/kg,217 mL/min/kg,O[C@H](c1ccccn1)[C@@]1(c2ccc(Cl)c(Cl)c2)CCO1,,
140 nM,,1050 mL/min/kg,333 mL/min/kg,O[C@H](c1ccccn1)C1(c2ccc(OC(F)(F)F)cc2)CCC1,,
910 nM,,3170 mL/min/kg,767 mL/min/kg,OC(c1ccc(F)cn1)C1(c2ccc(Cl)c(Cl)c2)CCC1 (racemic),,
630 nM,,983 mL/min/kg,417 mL/min/kg,OC(c1ccccn1)C1(c2ccc(Cl)c(Cl)c2)CCOC1 (stereo unspecified),,
640 nM,,3850 mL/min/kg,533 mL/min/kg,OC(c1cc(F)ccn1)C1(c2ccc(Cl)c(Cl)c2)CCC1 (racemic),,
80 nM,,1720 mL/min/kg,2220 mL/min/kg,O[C@H](c1ccccn1)C1(c2cccc(OC(F)(F)F)c2)CCC1,,
550 nM,,1830 mL/min/kg,1230 mL/min/kg,OC(c1ccccn1)C1(c2ccccc2OC(F)(F)F)CCC1 (racemic),,
